According to ChEMBL document CHEMBL1136726, “Synthesis and characterization of iodine-123 labeled 2beta-carbomethoxy-3beta-(4'-((Z)-2-iodoethenyl)phenyl)nortropane. A ligand for in vivo imaging of serotonin transporters by single-photon-emission tomography” (J Med Chem, 2003):

Key:
[1] = test system: Rattus norvegicus; test: Distribution of radioactivity in rat brain region frontal cortex 60 min after intravenous administration of iodine labeled compound in presence of fluvoxamine blocker in study 1; type: ADME, organism-based; conditions: in vivo, 1 h
Summary of the method: (§1)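 Male Sprague–Dawley rats (250–300 g), ketamine-anesthetized. Blocker (2 mg/kg) or none was given iv 15 min before tail-vein radioligand (10 µCi in 0.2 mL 10% EtOH/saline). Rats were killed at 60 min with im pentobarbital. Brain regions were dissected, weighed and gamma-counted. % dose/g was taken from decay-corrected, background-subtracted counts versus the injected dose.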

[2] = test system: Rattus norvegicus; test: Distribution of radioactivity in rat brain pons 120 min after intravenous administration of iodine labeled compound; type: ADME, organism-based; conditions: in vivo, 2 h
Summary of the method: (§2)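 Male Sprague–Dawley rats (225–300 g) under ketamine received 10 µCi radioligand iv (tail vein) in 10% EtOH/saline. Hypothalamus, prefrontal cortex, striatum, pons and cerebellum were dissected, weighed and gamma-counted. % injected dose/g was taken from decay-corrected counts versus diluted dose. Mean ± SE and range, n=5 (5, 30 min) or 4 (60, 120 min).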

[3] = test system: Rattus norvegicus; test: Distribution of radioactivity in rat muscle tissue 5 min after intravenous administration of iodine labeled compound; type: ADME, organism-based; conditions: in vivo
Summary of the method: (§3)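 Tail-vein injection of [123I]ZIENT (10 μCi in 0.2 mL 10% EtOH/0.9% NaCl, then 0.4 mL saline flush) into ketamine-anaesthetised male Sprague–Dawley rats (225–300 g). Animals were killed by cardiac excision at set times. Organs were excised, rinsed, blotted, weighed and gamma-counted. % dose/g was calculated against diluted aliquots of injectate. Mean ± SE, n=4–5.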

[4] = test system: Rattus norvegicus; test: Ratio of distribution of radioactivity in rat brain striatum and cerebellum 60 min after intravenous administration of iodine labeled compound; type: ADME, organism-based; conditions: in vivo, 1 h
Summary of the method: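 Male Sprague–Dawley rats (225–300 g), ketamine anesthesia, injected via tail vein with [123I]ZIENT (10 μCi in 0.2 mL 10% EtOH/0.9% NaCl, 0.4 mL saline flush). Killed at 5, 30, 60 or 120 min. Striatum and cerebellum dissected, weighed, γ-counted. Decay-corrected %injected dose/g taken against diluted injectate. Ratio is striatum over cerebellum. Four or five rats per time point, mean ± standard error.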

[5] = test system: Rattus norvegicus; test: Distribution of radioactivity in rat brain region prefrontal cortex 60 min after intravenous administration of iodine labeled compound in absence of blocker in study 2; type: ADME, organism-based; conditions: in vivo, 1 h; summary of the method: as §1
[6] = test system: Rattus norvegicus; test: Distribution of radioactivity in rat testis 5 min after intravenous administration of iodine labeled compound; type: ADME, organism-based; conditions: in vivo; summary of the method: as §3
[7] = test system: Rattus norvegicus; test: Distribution of radioactivity in rat brain region striatum 60 min after intravenous administration of iodine labeled compound in presence of fluvoxamine blocker in study 1; type: ADME, organism-based; conditions: in vivo, 1 h
Summary of the method: (§4)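 Male Sprague–Dawley rats (250–300 g), ketamine-anaesthetised, received [123I]ZIENT (10 μCi) in 0.2 mL 10% ethanol/0.9% NaCl via the tail vein. […] Rats were killed at 60 min with pentobarbital, brain regions dissected and gamma-counted. Values are % dose/g from decay-corrected, background-subtracted counts against the diluted injected dose.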

[8] = test system: Rattus norvegicus; test: Distribution of radioactivity in rat thyroid 60 min after intravenous administration of iodine labeled compound; type: ADME, organism-based, Thyroid gland; conditions: in vivo, 1 h; summary of the method: as §3
[9] = test system: Rattus norvegicus; test: Ratio of distribution of radioactivity in rat brain region hypothalamus and cerebellum 60 min after intravenous administration of iodine labeled compound in absence of blocker in study 1; type: ADME, organism-based; conditions: in vivo, 1 h
[10] = test system: Rattus norvegicus; test: Distribution of radioactivity in rat kidney 30 min after intravenous administration of iodine labeled compound; type: ADME, organism-based; conditions: in vivo, 0.5 h; summary of the method: as §3
[11] = test system: Rattus norvegicus; test: Ratio of distribution of radioactivity in rat brain region prefrontal cortex and cerebellum 60 min after intravenous administration of iodine labeled compound in absence of blocker in study 1; type: ADME, organism-based; conditions: in vivo, 1 h
[12] = test system: Rattus norvegicus; test: Ratio of distribution of radioactivity in rat brain region striatum and cerebellum 60 min after intravenous administration of iodine labeled compound in presence of RTI-113 blocker in study 1; type: ADME, organism-based; conditions: in vivo, 1 h
[13] = test system: Rattus norvegicus; test: Distribution of radioactivity in rat testis 30 min after intravenous administration of iodine labeled compound; type: ADME, organism-based; conditions: in vivo, 0.5 h; summary of the method: as §3
[14] = test system: Rattus norvegicus; test: Distribution of radioactivity in rat kidney 120 min after intravenous administration of iodine labeled compound; type: ADME, organism-based; conditions: in vivo, 2 h; summary of the method: as §3
[15] = target: Sodium-dependent serotonin transporter (Homo sapiens, UniProt P31645); test: In vitro competitive binding versus [3H]citalopram in murine kidney cells transfected with cDNA for human serotonin transporter (SERT); type: cell-based
[16] = test system: Rattus norvegicus; test: Distribution of radioactivity in rat brain cerebellum 5 min after intravenous administration of iodine labeled compound; type: ADME, organism-based; conditions: in vivo; summary of the method: as §2
[17] = test system: Rattus norvegicus; test: Distribution of radioactivity in rat brain region hypothalamus 60 min after intravenous administration of iodine labeled compound in presence of RTI-113 blocker in study 1; type: ADME, organism-based; conditions: in vivo, 1 h; summary of the method: as §1
[18] = test system: Rattus norvegicus; test: Ratio of distribution of radioactivity in rat brain hypothalamus and cerebellum 30 min after intravenous administration of iodine labeled compound; type: ADME, organism-based; conditions: in vivo, 0.5 h
Summary of the method: (§5)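 Male Sprague–Dawley rats (225–300 g) under ketamine anaesthesia were given [123I]ZIENT (10 μCi) in 0.2 mL 10% EtOH/0.9% NaCl into the tail vein, with a saline flush. Hypothalamus, prefrontal cortex, striatum, pons and cerebellum were dissected and gamma-counted. % injected dose/g came from decay-corrected counts against the diluted injected dose, and region/cerebellum ratios were taken from these. Mean ± SE, n=4–5.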

[19] = test system: Rattus norvegicus; test: Distribution of radioactivity in rat brain region frontal cortex 60 min after intravenous administration of iodine labeled compound in presence of RTI-113 blocker in study 1; type: ADME, organism-based; conditions: in vivo, 1 h; summary of the method: as §1
[20] = test system: Rattus norvegicus; test: Ratio of distribution of radioactivity in rat brain region striatum and cerebellum 60 min after intravenous administration of iodine labeled compound in presence of fluvoxamine blocker in study 1; type: ADME, organism-based; conditions: in vivo, 1 h
[21] = test system: Rattus norvegicus; test: Distribution of radioactivity in rat brain 5 min after intravenous administration of iodine labeled compound; type: ADME, organism-based; conditions: in vivo
[22] = test system: Rattus norvegicus; test: Distribution of radioactivity in rat lung 120 min after intravenous administration of iodine labeled compound; type: ADME, organism-based; conditions: in vivo, 2 h; summary of the method: as §3
[23] = test system: Rattus norvegicus; test: Distribution of radioactivity in rat brain region striatum 60 min after intravenous administration of iodine labeled compound in absence of blocker in study 1; type: ADME, organism-based; conditions: in vivo, 1 h; summary of the method: as §4
[24] = test system: Rattus norvegicus; test: Distribution of radioactivity in rat muscle tissue 120 min after intravenous administration of iodine labeled compound; type: ADME, organism-based; conditions: in vivo, 2 h; summary of the method: as §3
[25] = test system: Rattus norvegicus; test: Ratio of distribution of radioactivity in rat brain hypothalamus and cerebellum 120 min after intravenous administration of iodine labeled compound; type: ADME, organism-based; conditions: in vivo, 2 h; summary of the method: as §5
[26] = test system: Rattus norvegicus; test: Distribution of radioactivity in rat kidney 60 min after intravenous administration of iodine labeled compound; type: ADME, organism-based; conditions: in vivo, 1 h; summary of the method: as §3
[27] = test system: Rattus norvegicus; test: Distribution of radioactivity in rat liver 120 min after intravenous administration of iodine labeled compound; type: ADME, organism-based; conditions: in vivo, 2 h; summary of the method: as §3
[28] = test system: Rattus norvegicus; test: Ratio of distribution of radioactivity in rat brain region prefrontal cortex and cerebellum 60 min after intravenous administration of iodine labeled compound in presence of fluvoxamine blocker in study 1; type: ADME, organism-based; conditions: in vivo, 1 h
[29] = test system: Rattus norvegicus; test: Distribution of radioactivity in rat heart 30 min after intravenous administration of iodine labeled compound; type: ADME, organism-based; conditions: in vivo, 0.5 h; summary of the method: as §3
[30] = test system: Rattus norvegicus; test: Ratio of distribution of radioactivity in rat brain hypothalamus and cerebellum 5 min after intravenous administration of iodine labeled compound; type: ADME, organism-based; conditions: in vivo; summary of the method: as §5
[31] = test system: Rattus norvegicus; test: Distribution of radioactivity in rat brain cerebellum 30 min after intravenous administration of iodine labeled compound; type: ADME, organism-based; conditions: in vivo, 0.5 h; summary of the method: as §2
[32] = test system: Rattus norvegicus; test: Distribution of radioactivity in rat heart 120 min after intravenous administration of iodine labeled compound; type: ADME, organism-based; conditions: in vivo, 2 h; summary of the method: as §3
[33] = test system: Rattus norvegicus; test: Ratio of distribution of radioactivity in rat brain prefrontal cortex and cerebellum 60 min after intravenous administration of iodine labeled compound; type: ADME, organism-based; conditions: in vivo, 1 h; summary of the method: as §5
[34] = test system: Rattus norvegicus; test: Ratio of distribution of radioactivity in rat brain region prefrontal cortex and cerebellum 60 min after intravenous administration of iodine labeled compound in presence of RTI-113 blocker in study 1; type: ADME, organism-based; conditions: in vivo, 1 h

Sequence of Sodium-dependent serotonin transporter (P31645 whole entry): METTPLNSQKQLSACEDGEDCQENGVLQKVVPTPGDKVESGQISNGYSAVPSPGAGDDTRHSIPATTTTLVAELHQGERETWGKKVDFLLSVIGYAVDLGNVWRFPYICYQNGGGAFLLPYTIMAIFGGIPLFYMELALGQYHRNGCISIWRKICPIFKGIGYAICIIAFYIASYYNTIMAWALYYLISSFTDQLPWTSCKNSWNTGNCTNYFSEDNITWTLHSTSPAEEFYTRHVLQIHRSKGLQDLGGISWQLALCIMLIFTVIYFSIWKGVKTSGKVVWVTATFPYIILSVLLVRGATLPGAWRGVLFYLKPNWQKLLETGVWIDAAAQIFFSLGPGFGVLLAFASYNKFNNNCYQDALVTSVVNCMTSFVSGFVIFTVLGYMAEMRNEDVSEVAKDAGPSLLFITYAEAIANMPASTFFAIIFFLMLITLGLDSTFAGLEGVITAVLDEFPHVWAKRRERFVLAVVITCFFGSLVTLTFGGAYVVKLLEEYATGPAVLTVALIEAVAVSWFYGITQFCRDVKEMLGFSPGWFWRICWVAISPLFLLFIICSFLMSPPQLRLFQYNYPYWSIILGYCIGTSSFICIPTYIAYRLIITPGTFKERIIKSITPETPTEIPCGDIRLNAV

Question: How did the “Distribution (dose/g)” value [1] turn out when `COC(=O)[C@@H]1C2CCC(C[C@@H]1c1ccc(/C=C\I)cc1)N2` (some centres undefined) was run?
Answer: Its value is 0.27%.

Question: And the “Distribution (dose/g)” value [2]?
Answer: Its value is 0.4%.

Question: What about the “Distribution (dose/g)” value [3] of the same molecule?
Answer: Its value is 0.23%.

Question: And the “Distribution (dose/g)” value [4]?
Answer: Its value is 2.72%.

Question: And the “Distribution (dose/g)” value [5]?
Answer: Its value is 0.74%.

Question: What about the “Distribution (dose/g)” value [6] of the same molecule?
Answer: The value was 0.21%.

Question: What about the “Distribution (dose/g)” value [7] of the same molecule?
Answer: Its value is 0.3%.

Question: And the “Distribution (dose/g)” value [8]?
Answer: Its value is 0.8%.

Question: What about the “Distribution (dose/g)” value [9] of the same molecule?
Answer: Its value is 3.83%.

Question: And the “Distribution (dose/g)” value [10]?
Answer: Its value is 0.49%.

Question: What about the “Distribution (dose/g)” value [11] of the same molecule?
Answer: The value was 3.88%.

Question: What about the “Distribution (dose/g)” value [12] of the same molecule?
Answer: The value was 2.56%.

Question: And the “Distribution (dose/g)” value [13]?
Answer: Its value is 0.34%.

Question: And the “Distribution (dose/g)” value [14]?
Answer: Its value is 0.31%.

Question: And the Ki [15]?
Answer: Its Ki is 0.05 nM.

Question: What about the “Distribution (dose/g)” value [16] of the same molecule?
Answer: The value was 0.53%.

Question: What about the “Distribution (dose/g)” value [17] of the same molecule?
Answer: Its value is 0.8%.

Question: And the “Distribution (dose/g)” value [18]?
Answer: Its value is 2.38%.

Question: What about the “Distribution (dose/g)” value [19] of the same molecule?
Answer: Its value is 0.66%.

Question: What about the “Distribution (dose/g)” value [20] of the same molecule?
Answer: The value was 1.76%.

Question: What about the “Distribution (dose/g)” value [21] of the same molecule?
Answer: The value was 0.83%.

Question: And the “Distribution (dose/g)” value [22]?
Answer: The value was 0.76%.

Question: And the “Distribution (dose/g)” value [23]?
Answer: The value was 0.76%.

Question: And the “Distribution (dose/g)” value [24]?
Answer: Its value is 0.17%.

Question: What about the “Distribution (dose/g)” value [25] of the same molecule?
Answer: Its value is 4.92%.

Question: And the “Distribution (dose/g)” value [26]?
Answer: The value was 0.34%.

Question: What about the “Distribution (dose/g)” value [27] of the same molecule?
Answer: Its value is 0.23%.

Question: What about the “Distribution (dose/g)” value [28] of the same molecule?
Answer: The value was 1.65%.

Question: And the “Distribution (dose/g)” value [29]?
Answer: Its value is 0.36%.

Question: What about the “Distribution (dose/g)” value [30] of the same molecule?
Answer: The value was 1.09%.

Question: What about the “Distribution (dose/g)” value [31] of the same molecule?
Answer: Its value is 0.32%.

Question: And the “Distribution (dose/g)” value [32]?
Answer: Its value is 0.22%.

Question: And the “Distribution (dose/g)” value [33]?
Answer: Its value is 3.28%.

Question: What about the “Distribution (dose/g)” value [34] of the same molecule?
Answer: Its value is 3.12%.
